In brackets after ≈: the same amount, converted by molar mass. Blank lines part the entries; values can stand above or below the molecule they belong to.
Experiments:
[1] = test system: Staphylococcus aureus; assay: Antibacterial activity against Staphylococcus aureus ATCC 6538 after 24 hrs by microdilution method; type: functional; settings: ATCC 6538, 24 h
In short: (§1)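 Broth microdilution in 96-well plates. Bacterial suspensions were adjusted in sterile saline to 1.0 × 10⁵ CFU/ml, prepared daily and kept at 4 °C. Compound was added to LB broth with 1.0 × 10⁴ CFU per well and shaken at 160 rpm for 24 h at […] (so in the source). MIC is the lowest concentration with no visible growth under a binocular microscope. OD655 was also read. Duplicate, repeated three times.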

[2] = test system: Bacillus cereus; assay: Antibacterial activity against clinical isolate of Bacillus cereus after 24 hrs by microdilution method; type: functional; in short: as §1
[3] = test system: Micrococcus flavus; assay: Antibacterial activity against Micrococcus flavus ATCC 10240 after 24 hrs by microdilution method; type: functional; settings: ATCC 10240, 24 h; in short: as §1
[4] = test system: Listeria monocytogenes; assay: Antibacterial activity against Listeria monocytogenes NCTC 7973 after 24 hrs by microdilution method; type: functional; settings: NCTC 7973, 24 h; in short: as §1
[5] = test system: Pseudomonas aeruginosa; assay: Antibacterial activity against Pseudomonas aeruginosa ATCC 27853 after 24 hrs by microdilution method; type: functional; settings: ATCC 27853, 24 h; in short: as §1
[6] = test system: Salmonella typhimurium; assay: Antibacterial activity against Salmonella Typhimurium ATCC 13311 after 24 hrs by microdilution method; type: functional, Salmonella enterica subsp. enterica serovar Typhimurium; settings: Salmonella enterica, ATCC 13311, 24 h; in short: as §1
[7] = test system: Escherichia coli; assay: Antibacterial activity against Escherichia coli ATCC 35210 after 24 hrs by microdilution method; type: functional; settings: ATCC 35210, 24 h; in short: as §1
[8] = test system: Enterococcus faecalis; assay: Antibacterial activity against Enterococcus faecalis isolated from human after 24 hrs by microdilution method; type: functional; in short: as §1
[9] = test system: Staphylococcus aureus; assay: Antibacterial activity against Staphylococcus aureus ATCC 6538 incubated for 24 hrs followed by serial sub-cultivation for 24 hrs by microdilution method; type: functional; settings: ATCC 6538, 24 h
In short: (§2)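 MBC: after the 24 h LB broth microdilution (1.0 × 10⁴ CFU per well, 160 rpm), wells were serially sub-cultured into fresh broth plates and incubated a further 24 h. MBC is the lowest concentration with no visible growth, taken as 99.5% killing of the original inoculum. Duplicate, repeated three times.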

[10] = test system: Bacillus cereus; assay: Antibacterial activity against clinical isolate of Bacillus cereus incubated for 24 hrs followed by serial sub-cultivation for 24 hrs by microdilution; type: functional; in short: as §2
[11] = test system: Micrococcus flavus; assay: Antibacterial activity against Micrococcus flavus ATCC 10240 incubated for 24 hrs followed by serial sub-cultivation for 24 hrs by microdilution; type: functional; settings: ATCC 10240, 24 h; in short: as §2
[12] = test system: Listeria monocytogenes; assay: Antibacterial activity against Listeria monocytogenes NCTC 7973 incubated for 24 hrs followed by serial sub-cultivation for 24 hrs by microdilution; type: functional; settings: NCTC 7973, 24 h; in short: as §2
[13] = test system: Pseudomonas aeruginosa; assay: Antibacterial activity against Pseudomonas aeruginosa ATCC 27853 incubated for 24 hrs followed by serial sub-cultivation for 24 hrs by microdilution; type: functional; settings: ATCC 27853, 24 h; in short: as §2
[14] = test system: Salmonella typhimurium; assay: Antibacterial activity against Salmonella Typhimurium ATCC 13311 incubated for 24 hrs followed by serial sub-cultivation for 24 hrs by microdilution; type: functional, Salmonella enterica subsp. enterica serovar Typhimurium; settings: Salmonella enterica, ATCC 13311, 24 h; in short: as §2
[15] = test system: Escherichia coli; assay: Antibacterial activity against Escherichia coli ATCC 35210 incubated for 24 hrs followed by serial sub-cultivation for 24 hrs by microdilution; type: functional; settings: ATCC 35210, 24 h; in short: as §2
[16] = test system: Enterococcus faecalis; assay: Antibacterial activity against Enterococcus faecalis isolated from human incubated for 24 hrs followed by serial sub-cultivation for 24 hrs by microdilution; type: functional; in short: as §2
[17] = test system: Aspergillus ochraceus; assay: Antifungal activity against Aspergillus ochraceus ATCC 12066 after 72 hrs by serial dilution technique; type: functional; settings: ATCC 12066, 72 h
In short: (§3)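 Modified microdilution in 96-well plates. Fungi were kept on malt agar at 4 °C. Spores were washed off in sterile 0.85% saline with 0.1% Tween 80. Compounds were dissolved at 1 mg/ml in 5% DMSO with 0.1% Tween 80 and added to malt broth with inoculum. Plates were shaken at 160 rpm for 72 h at 28 °C. Duplicate, repeated three times.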

[18] = test system: Aspergillus niger; assay: Antifungal activity against Aspergillus niger ATCC 6275 after 72 hrs by serial dilution technique; type: functional; settings: ATCC 6275, 72 h; in short: as §3
[19] = test system: Aspergillus flavus; assay: Antifungal activity against Aspergillus flavus ATCC 9643 after 72 hrs by serial dilution technique; type: functional; settings: ATCC 9643, 72 h; in short: as §3
[20] = test system: Talaromyces funiculosus; assay: Antifungal activity against Penicillium funiculosum ATCC 36839 after 72 hrs by serial dilution technique; type: functional; settings: ATCC 36839, 72 h; in short: as §3
[21] = test system: Penicillium ochrochloron; assay: Antifungal activity against Penicillium ochrochloron ATCC 9112 after 72 hrs by serial dilution technique; type: functional; settings: ATCC 9112, 72 h; in short: as §3
[22] = test system: Trichoderma viride; assay: Antifungal activity against Trichoderma viride IAM 5061 after 72 hrs by serial dilution technique; type: functional; settings: IAM 5061, 72 h; in short: as §3
[23] = test system: Candida albicans; assay: Antifungal activity against Candida albicans isolated from human after 72 hrs by serial dilution technique; type: functional; in short: as §3
[24] = test system: Aspergillus ochraceus; assay: Antifungal activity against Aspergillus ochraceus ATCC 12066 incubated for 72 hrs followed by serial sub-cultivation for 72 hrs by serial dilution technique; type: functional; settings: ATCC 12066, 72 h
In short: (§4)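 MFC: material from 72 h malt broth microdilution wells was serially sub-cultured into fresh broth plates and incubated a further 72 h at 28 °C. Fungicidal concentration is taken from growth after sub-culture. Duplicate, repeated three times.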

[25] = test system: Aspergillus fumigatus; assay: Antifungal activity against Aspergillus fumigatus isolated from human incubated for 72 hrs followed by serial sub-cultivation for 72 hrs by serial dilution technique; type: functional; in short: as §4
[26] = test system: Aspergillus niger; assay: Antifungal activity against Aspergillus niger ATCC 6275 incubated for 72 hrs followed by serial sub-cultivation for 72 hrs by serial dilution technique; type: functional; settings: ATCC 6275, 72 h; in short: as §4
[27] = test system: Aspergillus flavus; assay: Antifungal activity against Aspergillus flavus ATCC 9643 incubated for 72 hrs followed by serial sub-cultivation for 72 hrs by serial dilution technique; type: functional; settings: ATCC 9643, 72 h; in short: as §4
[28] = test system: Talaromyces funiculosus; assay: Antifungal activity against Penicillium funiculosum ATCC 36839 incubated for 72 hrs followed by serial sub-cultivation for 72 hrs by serial dilution technique; type: functional; settings: ATCC 36839, 72 h; in short: as §4
[29] = test system: Penicillium ochrochloron; assay: Antifungal activity against Penicillium ochrochloron ATCC 9112 incubated for 72 hrs followed by serial sub-cultivation for 72 hrs by serial dilution technique; type: functional; settings: ATCC 9112, 72 h; in short: as §4
[30] = test system: Trichoderma viride; assay: Antifungal activity against Trichoderma viride IAM 5061 incubated for 72 hrs followed by serial sub-cultivation for 72 hrs by serial dilution technique; type: functional; settings: IAM 5061, 72 h; in short: as §4
[31] = test system: Candida albicans; assay: Antifungal activity against Candida albicans isolated from human incubated for 72 hrs followed by serial sub-cultivation for 72 hrs by serial dilution technique; type: functional; in short: as §4
[32] = test system: Pseudomonas aeruginosa; assay: Ratio of ampicillin MIC to compound MIC for Pseudomonas aeruginosa ATCC 27853; type: functional
[33] = test system: Aspergillus ochraceus; assay: Ratio of bifonazole to compound for Aspergillus ochraceus ATCC 12066; type: functional
[34] = test system: Aspergillus niger; assay: Ratio of bifonazole to compound for Aspergillus niger ATCC 6275; type: functional
[35] = test system: Talaromyces funiculosus; assay: Ratio of bifonazole to compound for Penicillium funiculosum ATCC 36839; type: functional
[36] = test system: Penicillium ochrochloron; assay: Ratio of bifonazole to compound for Penicillium ochrochloron ATCC 9112; type: functional
[37] = test system: Trichoderma viride; assay: Ratio of bifonazole to compound for Trichoderma viride IAM 5061; type: functional
[38] = test system: Candida albicans; assay: Ratio of bifonazole to compound for Candida albicans isolated from human; type: functional
[39] = test system: Aspergillus ochraceus; assay: Ratio of ketoconazole to compound for Aspergillus ochraceus ATCC 12066; type: functional
[40] = test system: Aspergillus fumigatus; assay: Ratio of ketoconazole to compound for Aspergillus fumigatus isolated from human; type: functional
[41] = test system: Penicillium ochrochloron; assay: Ratio of ketoconazole to compound for Penicillium ochrochloron ATCC 9112; type: functional
[42] = test system: Candida albicans; assay: Ratio of ketoconazole to compound for Candida albicans isolated from human; type: functional
[43] = test system: Aspergillus ochraceus; assay: Antifungal activity against Aspergillus ochraceus after 72 hrs by serial dilution technique

- MIC [1]: 57.1 µM (≈ 20.1 µg/mL)
- MIC [2]: 28.6 µM (≈ 10 µg/mL)
- MIC [3]: 57.1 µM (≈ 20.1 µg/mL)
- MIC [4]: 85.7 µM (≈ 30.1 µg/mL)
- MIC [5]: 57.1 µM (≈ 20.1 µg/mL)
- MIC [6]: 57.1 µM (≈ 20.1 µg/mL)
- MIC [7]: 57.1 µM (≈ 20.1 µg/mL)
- MIC [8]: 57.1 µM (≈ 20.1 µg/mL)
- MIC [17]: 28.9 µM (≈ 10.2 µg/mL)
- MIC [18]: 42.9 µM (≈ 15.1 µg/mL)
- MIC [19]: 42.9 µM (≈ 15.1 µg/mL)
- MIC [20]: 28.9 µM (≈ 10.2 µg/mL)
- MIC [21]: 28.9 µM (≈ 10.2 µg/mL)
- MIC [22]: 28.9 µM (≈ 10.2 µg/mL)
- MIC [23]: 28.9 µM (≈ 10.2 µg/mL)
- MIC [43]: 42.9 µM (≈ 15.1 µg/mL)
SMILES: CCNc1nc(C)c(C(=O)/C=C/c2cccc(Br)c2)s1
- MBC [9]: 71.4 µM (≈ 25.1 µg/mL)
- MBC [10]: 71.4 µM (≈ 25.1 µg/mL)
- MBC [11]: 85.7 µM (≈ 30.1 µg/mL)
- MBC [12]: 100 µM (≈ 35.1 µg/mL)
- MBC [13]: 71.4 µM (≈ 25.1 µg/mL)
- MBC [14]: 71.4 µM (≈ 25.1 µg/mL)
- MBC [15]: 71.4 µM (≈ 25.1 µg/mL)
- MBC [16]: 71.4 µM (≈ 25.1 µg/mL)
- MFC [24]: 42.9 µM (≈ 15.1 µg/mL)
- MFC [25]: 57.1 µM (≈ 20.1 µg/mL)
- MFC [26]: 57.1 µM (≈ 20.1 µg/mL)
- MFC [27]: 57.1 µM (≈ 20.1 µg/mL)
- MFC [28]: 42.9 µM (≈ 15.1 µg/mL)
- MFC [29]: 58.2 µM (≈ 20.4 µg/mL)
- MFC [30]: 57.2 µM (≈ 20.1 µg/mL)
- MFC [31]: 57.2 µM (≈ 20.1 µg/mL)
- Ratio [32]: 10
- Ratio [33]: 10
- Ratio [34]: 10
- Ratio [35]: 10
- Ratio [36]: 10
- Ratio [37]: 10
- Ratio [38]: 10
- Ratio [39]: 10
- Ratio [40]: 10
- Ratio [41]: 10
- Ratio [42]: 10

- MIC [1]: 73.5 µM (≈ 20 µg/mL)
- MIC [2]: 73.5 µM (≈ 20 µg/mL)
- MIC [3]: 73.5 µM (≈ 20 µg/mL)
- MIC [4]: 110 µM (≈ 30 µg/mL)
- MIC [5]: 73.5 µM (≈ 20 µg/mL)
- MIC [6]: 73.5 µM (≈ 20 µg/mL)
- MIC [7]: 55.1 µM (≈ 15 µg/mL)
- MIC [8]: 55.1 µM (≈ 15 µg/mL)
- MIC [17]: 36.8 µM (≈ 10 µg/mL)
- MIC [18]: 37.8 µM (≈ 10.3 µg/mL)
- MIC [19]: 36.8 µM (≈ 10 µg/mL)
- MIC [20]: 36.8 µM (≈ 10 µg/mL)
- MIC [21]: 36.8 µM (≈ 10 µg/mL)
- MIC [22]: 36.8 µM (≈ 10 µg/mL)
- MIC [23]: 55.1 µM (≈ 15 µg/mL)
- MIC [43]: 36.8 µM (≈ 10 µg/mL)
SMILES: CNc1nc(C)c(C(=O)/C=C/c2cccc(C)c2)s1
- MBC [9]: 110 µM (≈ 30 µg/mL)
- MBC [10]: 91.9 µM (≈ 25 µg/mL)
- MBC [11]: 91.9 µM (≈ 25 µg/mL)
- MBC [12]: 110 µM (≈ 30 µg/mL)
- MBC [13]: 91.9 µM (≈ 25 µg/mL)
- MBC [14]: 91.9 µM (≈ 25 µg/mL)
- MBC [15]: 73.5 µM (≈ 20 µg/mL)
- MBC [16]: 73.5 µM (≈ 20 µg/mL)
- MFC [24]: 73.5 µM (≈ 20 µg/mL)
- MFC [25]: 73.5 µM (≈ 20 µg/mL)
- MFC [26]: 73.5 µM (≈ 20 µg/mL)
- MFC [27]: 91.9 µM (≈ 25 µg/mL)
- MFC [28]: 73.5 µM (≈ 20 µg/mL)
- MFC [29]: 73.5 µM (≈ 20 µg/mL)
- MFC [30]: 73.5 µM (≈ 20 µg/mL)
- MFC [31]: 73.5 µM (≈ 20 µg/mL)
- Ratio [32]: 10
- Ratio [33]: 10
- Ratio [34]: 10
- Ratio [35]: 10
- Ratio [36]: 10
- Ratio [37]: 10
- Ratio [38]: 10
- Ratio [39]: 10
- Ratio [40]: 10
- Ratio [41]: 10
- Ratio [42]: 10
